Experimental data collected from several papers.
TAOK3: Serine/threonine-protein kinase TAO3 (TAOK3, Homo sapiens, UniProt Q9H2K8)
STK16: Serine/threonine-protein kinase 16 (STK16, Homo sapiens, UniProt O75716)
PPO3: PPO3 (Agaricus bisporus, UniProt C7FF04)

Structure (SMILES)	target	test	conditions	endpoint	value
CCN1/C(=C/C(C)=O)Sc2ccc(F)cc21	5-hydroxytryptamine receptor 2A (HTR2A, Homo sapiens, UniProt P28223)	ligand displacement, radioligand	10 µM	inhibition	0.75%
Cc1cc(S(=O)(=O)N[C@H]2CC[C@H](CN3CCN(c4ccc(C5CCC(=O)NC5=O)cc4F)CC3)CC2)ccc1Nc1ncc(C(F)(F)F)c(N2CCC[C@](C)(O)C2)n1 (stereo partly shown)	TAOK3	binding, competition with immobilised ligand	1 µM	remaining binding	54%
NC/C(=C\F)COc1cccc(Cn2c(=S)[nH]c(=O)c3[nH]cnc32)c1	Sigma non-opioid intracellular receptor 1 (SIGMAR1, Homo sapiens, UniProt Q99720)	ligand displacement, radioligand	10 µM	inhibition	< 50%
Cc1cc(F)cc2c(CCC(=O)N[C@@H]3C(=O)NC[C@H]3O)c(-c3ccc(F)cc3)[nH]c12	Adenosine receptor A2a (ADORA2A, Homo sapiens, UniProt P29274)	cell-free assay	10 µM	inhibition	15%
C1=C/COCc2cc(ccc2OCCN2CCCC2)Nc2nccc(n2)-c2cccc(c2)COC/1	Cytoplasmic tyrosine-protein kinase BMX (BMX, Homo sapiens, UniProt P51813)	binding	0.1 µM	remaining binding	95%
CCCCC(=O)Nc1ccc(-c2ccc3ncn(CCC)c(=O)c3c2)cn1	STK16	binding, competition with immobilised ligand	0.5 µM	remaining binding	99%
CC(=O)ON=C1C=CC(=C(C#N)c2ccccc2)C=C1	Aurora kinase B (AURKB, Homo sapiens, UniProt Q96GD4)	enzyme activity, inhibitor, ADP detection	20 µM	activity vs control	75%
O=C(CCc1cccc(O)c1)N1CCN(Cc2ccc(F)cc2)CC1	PPO3	binding, SPR		kon	153 M⁻¹ s⁻¹
COc1ccc2oc(-c3ccc4nc(N)oc4c3)c/c(=N\c3ccccc3NC(=O)CCN)c2c1	Serine/threonine-protein kinase WNK1 (WNK1, Homo sapiens, UniProt Q9H4A3)	binding	1 µM	remaining binding	114%
C[C@]1(O)CCCN(c2nc(Nc3ccc(S(=O)(=O)N[C@H]4CC[C@H](CN5CCN(c6ccc(C7CCC(=O)NC7=O)cc6F)CC5)CC4)cc3Cl)ncc2C(F)(F)F)C1 (stereo partly shown)	TAOK3	binding, competition with immobilised ligand	1 µM	remaining binding	82%
Cc1ccc(CN2CCN(C(=O)/C=C/c3ccc(O)cc3O)CC2)cc1	PPO3	binding, SPR		kon	298 M⁻¹ s⁻¹
C[C@]1(O)CCCN(c2nc(Nc3ccc(S(=O)(=O)N[C@H]4CC[C@H](CN5CCN(c6ccc(C7CCC(=O)NC7=O)cc6F)CC5)CC4)cc3F)ncc2C(F)(F)F)C1 (stereo partly shown)	STK16	binding, competition with immobilised ligand	1 µM	remaining binding	81%
Cc1cc(O)c(-c2ccc([C@@H](C)CN(C)C)cc2)c2c1[nH]c(=O)c1sccc12	Interleukin-1 receptor-associated kinase-like 2 (IRAK2, Homo sapiens, UniProt O43187)	cell-free assay, inhibitor	0.1 µM, lysate	inhibition	13.1%
